Tested on: SK-OV-3 cells
Experiment: Confocal microscopy on live cells
Assay type: cell-based, human
Conditions: F′-PEpYLGLD 5 μM alone, opti-MEM, 2 h, 37 °C
In short: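 SK-OV-3 seeded at 1 × 10^5 cells/well on coverslips overnight in EMEM, then rinsed with opti-MEM. Exposed to treatments in opti-MEM for 2 h at 37 °C, washed three times with PBS and mounted. Imaged by laser scanning confocal, 20× objective, sequential frame mode. Channels: FITC (ex 488, em 500–550 nm), DAPI (ex 405, em 425–475 nm), DIC.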

intracellular fluorescence of F′-PEpYLGLD alone (confocal): No green fluorescence was observed
Substance: F′-PEpYLGLD
